Measurements published in ChEMBL document CHEMBL1141044, “Synthesis and antipicornavirus activity of (R)- and (S)-1-[5-(4'-chlorobiphenyl-4-yloxy)-3-methylpentyl]-3-pyridin-4-yl-imidazolidin-2-one” (Bioorg Med Chem Lett, 2005).

How the values were obtained:
[1] = Cytotoxicity against Human rhabdomyosarcoma cells using plaque reduction assay; assay type: functional
Procedure, shortened: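 Cytotoxicity was measured in human rhabdomyosarcoma (RD) cells. Values are means of triplicate wells from experiments done at least twice.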

[2] = system: Enterovirus A71; test: Inhibitory activity against Human enterovirus 71 strain 4643 using plaque reduction assay; assay type: functional, organism-based; conditions: Enterovirus A
Procedure, shortened: (§1)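 EV71 strain 4643 titrated by plaque reduction in human rhabdomyosarcoma (RD) cells. Values are means of triplicate wells, and each experiment was run at least twice.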

[3] = system: Enterovirus A71; test: Inhibitory activity against Human Enterovirus 71 (1743) B using plaque reduction assay; assay type: functional, organism-based; conditions: Enterovirus A
Procedure, shortened: (§2)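 Panel screen by plaque reduction against representative human enteroviruses and rhinoviruses. Each value is a mean of triplicate wells, with all experiments performed at least twice.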

[4] = system: rhinovirus B14; test: Inhibitory activity against Human rhinovirus 14 using plaque reduction assay; assay type: functional, organism-based, Human rhinovirus sp.; conditions: Rhinovirus B; procedure, shortened: as §2
[5] = system: Coxsackievirus; test: Inhibitory activity against Coxsackievirus A16 using plaque reduction assay; assay type: functional, organism-based; procedure, shortened: as §2
[6] = system: Coxsackievirus; test: Inhibitory activity against Coxsackievirus B6 using plaque reduction assay; assay type: functional, organism-based; procedure, shortened: as §2
[7] = system: Coxsackievirus; test: Inhibitory activity against Coxsackievirus A9 using plaque reduction assay; assay type: functional, organism-based; procedure, shortened: as §2
[8] = system: Enterovirus A71; test: Inhibitory activity against Human Enterovirus 71 (2086) C using plaque reduction assay; assay type: functional, organism-based; conditions: Enterovirus A; procedure, shortened: as §2
[9] = system: Enterovirus A71; test: Inhibitory activity against Human Enterovirus 71 (BrCr) A using plaque reduction assay; assay type: functional, organism-based; procedure, shortened: as §2
[10] = system: Enterovirus A71; test: Inhibitory activity against Human Enterovirus 71 (2231) C using plaque reduction assay; assay type: functional, organism-based; conditions: Enterovirus A; procedure, shortened: as §2
[11] = system: Enterovirus A71; test: Inhibitory activity against human enterovirus 71 strain 4643 using plaque reduction assay; assay type: functional, organism-based; conditions: Enterovirus A; procedure, shortened: as §1
[12] = system: Enterovirus A71; test: Inhibitory activity against Human Enterovirus 71 (4643) C using plaque reduction assay; assay type: functional, organism-based; conditions: Enterovirus A; procedure, shortened: as §2
[13] = system: rhinovirus A2; test: Inhibitory activity against Human rhinovirus 2 using plaque reduction assay; assay type: functional, organism-based, Human rhinovirus sp.; conditions: Rhinovirus A; procedure, shortened: as §2
[14] = system: Echovirus; test: Inhibitory activity against Echovirus 29 using plaque reduction assay; assay type: functional, organism-based; procedure, shortened: as §2
[15] = system: Coxsackievirus; test: Inhibitory activity against Coxsackievirus A24 using plaque reduction assay; assay type: functional, organism-based; procedure, shortened: as §2
[16] = system: Coxsackievirus; test: Inhibitory activity against Coxsackievirus B2 using plaque reduction assay; assay type: functional, organism-based; procedure, shortened: as §2
[17] = system: Enterovirus D68; test: Inhibitory activity against Human Enterovirus 68 using plaque reduction assay; conditions: Enterovirus D
[18] = system: Coxsackievirus; test: Inhibitory activity against Coxsackievirus B5 using plaque reduction assay; assay type: functional, organism-based; procedure, shortened: as §2
[19] = system: Coxsackievirus; test: Inhibitory activity against Coxsackievirus B3 using plaque reduction assay; assay type: functional, organism-based; procedure, shortened: as §2
[20] = system: Coxsackievirus; test: Inhibitory activity against Coxsackievirus B1 using plaque reduction assay; assay type: functional, organism-based; procedure, shortened: as §2
[21] = system: Coxsackievirus; test: Inhibitory activity against Coxsackievirus B4 using plaque reduction assay; assay type: functional, organism-based; procedure, shortened: as §2
[22] = system: Enterovirus; test: Inhibitory activity against Enterovirus 68 using plaque reduction assay; assay type: functional, organism-based; procedure, shortened: as §2
[23] = system: Coxsackievirus; test: Inhibitory activity against Coxsackievirus A10 using plaque reduction assay; assay type: functional, organism-based; procedure, shortened: as §2
[24] = system: Enterovirus A71; test: Inhibitory activity against human Enterovirus 71 (4643) C using plaque reduction assay; assay type: functional, organism-based; conditions: Enterovirus A; procedure, shortened: as §2
[25] = system: Enterovirus A71; test: Inhibitory activity against human Enterovirus 71 (2086) C using plaque reduction assay; assay type: functional, organism-based; conditions: Enterovirus A; procedure, shortened: as §2
[26] = system: Enterovirus A71; test: Inhibitory activity against human Enterovirus 71 (BrCr) A using plaque reduction assay; assay type: functional, organism-based; procedure, shortened: as §2
[27] = system: Enterovirus A71; test: Inhibitory activity against human Enterovirus 71 (2231) C using plaque reduction assay; assay type: functional, organism-based; conditions: Enterovirus A; procedure, shortened: as §2
[28] = system: Enterovirus A71; test: Inhibitory activity against human Enterovirus 71 (1743) B using plaque reduction assay; assay type: functional, organism-based; conditions: Enterovirus A; procedure, shortened: as §2

| IC50 [2] | IC50 [3] | IC50 [4] | IC50 [5] | IC50 [6] | IC50 [7] | IC50 [8] | IC50 [9] | IC50 [10] | IC50 [12] | IC50 [13] | IC50 [14] | IC50 [15] | IC50 [16] | IC50 [18] | IC50 [19] | IC50 [20] | IC50 [21] | IC50 [22] | Compound | CC50 [1] | also measured |
| --- | --- | --- | --- | --- | --- | --- | --- | --- | --- | --- | --- | --- | --- | --- | --- | --- | --- | --- | --- | --- | --- |
| 40 nM |  |  |  |  |  |  |  |  |  |  |  |  |  |  |  |  |  |  | CC(C)(CCOc1ccc(-c2ccc(Cl)cc2)cc1)CCN1CCN(c2ccncc2)C1=O | > 25000 nM |  |
| 3 nM | 26 nM | > 25000 nM | 6920 nM | > 25000 nM | 19 nM | 8 nM | 33 nM | 24 nM | 3 nM | > 25000 nM | 1300 nM | > 25000 nM | > 25000 nM | 4850 nM | > 25000 nM | > 25000 nM | 1250 nM |  | C[C@H](CCOc1ccc(-c2ccc(Cl)cc2)cc1)CCN1CCN(c2ccncc2)C1=O | > 25000 nM | IC50 [11]: 3 nM; IC50 [17]: > 25000 nM |
| 33 nM | 170 nM | > 25000 nM | > 25000 nM | > 25000 nM | 150 nM | 49 nM | 320 nM | 160 nM | 33 nM | > 25000 nM | 1470 nM | > 25000 nM | > 25000 nM | 2080 nM | > 25000 nM | > 25000 nM | 2050 nM | > 25000 nM | C[C@@H](CCOc1ccc(-c2ccc(Cl)cc2)cc1)CCN1CCN(c2ccncc2)C1=O | > 25000 nM | IC50 [23]: > 25000 nM |
| 54 nM |  | > 25000 nM | > 25000 nM | > 25000 nM |  |  |  |  |  | > 25000 nM | 390 nM |  | > 25000 nM |  | > 25000 nM | > 25000 nM | 1300 nM | > 25000 nM | O=C1N(CCCCCOc2ccc(-c3ccc(Cl)cc3)cc2)CCN1c1ccncc1 | > 25000 nM | IC50 [24]: 54 nM; IC50 [25]: 43 nM; IC50 [26]: 130 nM; IC50 [23]: > 25000 nM; IC50 [27]: 92 nM; IC50 [28]: 92 nM |
